Experimental data reported in ChEMBL document CHEMBL1140069, “In vitro antifungal activity of polyfunctionalized 2-(hetero)arylquinolines prepared through imino Diels-Alder reactions” (2008).
Converted amounts (≈) assume the structure as drawn.

How the values were obtained:
Assay type in all cases: functional
Nannizzia gypsea = assay: Antifungal activity against Microsporum gypseum C115 after 48 hrs by broth microdilution technique
In short: (§1)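 CLSI broth microdilution: M-27 A2 for yeasts and M-38 A for filamentous fungi. Medium is RPMI-1640 buffered to pH 7.0 with MOPS. Compound is diluted twofold from 250 to 0.98, final DMSO ≤2%. Inoculum is 1–5 × 10³ CFU/mL. Plates are incubated at 35 °C in a moist, dark chamber and read visually at 48 h. MIC100 is the lowest concentration giving total growth inhibition versus drug-free control.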

Aspergillus fumigatus = assay: Antifungal activity against Aspergillus fumigatus ATTC 26934 after 48 hrs by broth microdilution technique; in short: as §1
Aspergillus niger = assay: Antifungal activity against Aspergillus niger ATCC 9029 after 48 hrs by broth microdilution technique; conditions: ATCC 9029, 48 h; in short: as §1
[1] = system: Trichophyton mentagrophytes; assay: Antifungal activity against Trichophyton mentagrophytes ATCC 9972 after 48 hrs by broth microdilution technique; conditions: ATCC 9972, 48 h; in short: as §1
Cryptococcus neoformans = assay: Antifungal activity against Cryptococcus neoformans ATCC 32264 after 48 hrs by broth microdilution technique; conditions: ATCC 32264, 48 h; in short: as §1
Trichophyton rubrum = assay: Antifungal activity against Trichophyton rubrum C110 after 48 hrs by broth microdilution technique; conditions: read-out: MIC; in short: as §1
Candida albicans = assay: Antifungal activity against Candida albicans ATCC 10231 after 48 hrs by broth microdilution technique; conditions: ATCC 10231, 48 h; in short: as §1
Saccharomyces cerevisiae = assay: Antifungal activity against Saccharomyces cerevisiae ATCC 9763 after 48 hrs by broth microdilution technique; conditions: ATCC 9763, 48 h; in short: as §1
Aspergillus flavus = assay: Antifungal activity against Aspergillus flavus ATCC 9170 after 48 hrs by broth microdilution technique; conditions: ATCC 9170, 48 h; in short: as §1

**Q.** How did the MIC (Nannizzia gypsea) turn out when Cc1ccc([N+](=O)[O-])c2c(C)cc(-c3ccncc3)nc12 was run?
**A.** > 250 µg/mL

**Q.** And the MIC (Aspergillus fumigatus)?
**A.** > 250 µg/mL

**Q.** What about the MIC (Aspergillus niger) of the same compound?
**A.** > 250 µg/mL

**Q.** What about the MIC [1] of the same compound?
**A.** > 250 µg/mL

**Q.** And the MIC (Cryptococcus neoformans)?
**A.** > 250 µg/mL

**Q.** What about the MIC (Trichophyton rubrum) of the same compound?
**A.** > 250 µg/mL

**Q.** What about the MIC (Candida albicans) of the same compound?
**A.** > 250 µg/mL

**Q.** And the MIC (Saccharomyces cerevisiae)?
**A.** > 250 µg/mL

**Q.** What about the MIC (Aspergillus flavus) of the same compound?
**A.** > 250 µg/mL

**Q.** Which MIC (Nannizzia gypsea) does the source give for Nc1cccc(-c2ccc3cc(Cl)ccc3n2)c1 here?
**A.** 125 µg/mL (≈ 491 µM)

**Q.** And the MIC (Aspergillus fumigatus)?
**A.** > 250 µg/mL

**Q.** What about the MIC (Aspergillus niger) of the same compound?
**A.** > 250 µg/mL

**Q.** And the MIC [1]?
**A.** 125 µg/mL (≈ 491 µM)

**Q.** What about the MIC (Cryptococcus neoformans) of the same compound?
**A.** > 250 µg/mL

**Q.** And the MIC (Trichophyton rubrum)?
**A.** 125 µg/mL (≈ 491 µM)

**Q.** And the MIC (Candida albicans)?
**A.** > 250 µg/mL

**Q.** What about the MIC (Saccharomyces cerevisiae) of the same compound?
**A.** > 250 µg/mL

**Q.** And the MIC (Aspergillus flavus)?
**A.** > 250 µg/mL

**Q.** Which MIC (Nannizzia gypsea) does the source give for CCc1ccc2ccc(-c3ccc4c(c3)OCO4)nc2c1 here?
**A.** > 250 µg/mL

**Q.** What about the MIC (Aspergillus fumigatus) of the same compound?
**A.** > 250 µg/mL

**Q.** And the MIC (Aspergillus niger)?
**A.** > 250 µg/mL

**Q.** What about the MIC [1] of the same compound?
**A.** > 250 µg/mL

**Q.** And the MIC (Cryptococcus neoformans)?
**A.** > 250 µg/mL

**Q.** What about the MIC (Trichophyton rubrum) of the same compound?
**A.** > 250 µg/mL

**Q.** And the MIC (Candida albicans)?
**A.** > 250 µg/mL

**Q.** What about the MIC (Saccharomyces cerevisiae) of the same compound?
**A.** > 250 µg/mL

**Q.** What about the MIC (Aspergillus flavus) of the same compound?
**A.** > 250 µg/mL

**Q.** Which results are given for COc1ccc2nc(-c3ccc4c(c3)OCO4)ccc2c1?
**A.** MIC (Nannizzia gypsea): > 250 µg/mL; MIC (Aspergillus fumigatus): > 250 µg/mL; MIC (Aspergillus niger): > 250 µg/mL; MIC [1]: > 250 µg/mL; MIC (Cryptococcus neoformans): > 250 µg/mL; MIC (Trichophyton rubrum): > 250 µg/mL; MIC (Candida albicans): > 250 µg/mL; MIC (Saccharomyces cerevisiae): > 250 µg/mL; MIC (Aspergillus flavus): > 250 µg/mL

**Q.** How did the MIC (Nannizzia gypsea) turn out when Clc1ccc2nc(-c3ccco3)ccc2c1 was run?
**A.** > 250 µg/mL

**Q.** What about the MIC (Aspergillus fumigatus) of the same compound?
**A.** > 250 µg/mL

**Q.** What about the MIC (Aspergillus niger) of the same compound?
**A.** > 250 µg/mL

**Q.** What about the MIC [1] of the same compound?
**A.** > 250 µg/mL

**Q.** What about the MIC (Cryptococcus neoformans) of the same compound?
**A.** > 250 µg/mL

**Q.** And the MIC (Trichophyton rubrum)?
**A.** > 250 µg/mL

**Q.** And the MIC (Candida albicans)?
**A.** > 250 µg/mL

**Q.** What about the MIC (Saccharomyces cerevisiae) of the same compound?
**A.** > 250 µg/mL

**Q.** And the MIC (Aspergillus flavus)?
**A.** > 250 µg/mL

**Q.** For Fc1ccc2nc(-c3ccccc3)ccc2c1, which MIC (Nannizzia gypsea) is on record?
**A.** 250 µg/mL (≈ 1120 µM)

**Q.** And the MIC (Aspergillus fumigatus)?
**A.** > 250 µg/mL

**Q.** What about the MIC (Aspergillus niger) of the same compound?
**A.** > 250 µg/mL

**Q.** And the MIC [1]?
**A.** 250 µg/mL (≈ 1120 µM)

**Q.** What about the MIC (Cryptococcus neoformans) of the same compound?
**A.** > 250 µg/mL

**Q.** What about the MIC (Trichophyton rubrum) of the same compound?
**A.** 250 µg/mL (≈ 1120 µM)

**Q.** What about the MIC (Candida albicans) of the same compound?
**A.** > 250 µg/mL

**Q.** What about the MIC (Saccharomyces cerevisiae) of the same compound?
**A.** > 250 µg/mL

**Q.** And the MIC (Aspergillus flavus)?
**A.** > 250 µg/mL

**Q.** Which results are given for O=[N+]([O-])c1cccc(-c2ccc3cc(F)ccc3n2)c1?
**A.** MIC (Nannizzia gypsea): > 250 µg/mL; MIC (Aspergillus fumigatus): > 250 µg/mL; MIC (Aspergillus niger): > 250 µg/mL; MIC [1]: > 250 µg/mL; MIC (Cryptococcus neoformans): > 250 µg/mL; MIC (Trichophyton rubrum): > 250 µg/mL; MIC (Candida albicans): > 250 µg/mL; MIC (Saccharomyces cerevisiae): > 250 µg/mL; MIC (Aspergillus flavus): > 250 µg/mL

**Q.** With Cc1cc(-c2ccncc2)nc2c(C(C)C)ccc([N+](=O)[O-])c12 as the compound, how does the MIC (Nannizzia gypsea) read?
**A.** > 250 µg/mL

**Q.** What about the MIC (Aspergillus fumigatus) of the same compound?
**A.** > 250 µg/mL

**Q.** What about the MIC (Aspergillus niger) of the same compound?
**A.** > 250 µg/mL

**Q.** And the MIC [1]?
**A.** > 250 µg/mL

**Q.** And the MIC (Cryptococcus neoformans)?
**A.** > 250 µg/mL

**Q.** And the MIC (Trichophyton rubrum)?
**A.** > 250 µg/mL

**Q.** What about the MIC (Candida albicans) of the same compound?
**A.** > 250 µg/mL

**Q.** And the MIC (Saccharomyces cerevisiae)?
**A.** > 250 µg/mL

**Q.** And the MIC (Aspergillus flavus)?
**A.** > 250 µg/mL

**Q.** Which MIC (Nannizzia gypsea) does the source give for O=[N+]([O-])c1cccc(-c2ccc3cc(Cl)ccc3n2)c1 here?
**A.** > 250 µg/mL

**Q.** And the MIC (Aspergillus fumigatus)?
**A.** > 250 µg/mL

**Q.** And the MIC (Aspergillus niger)?
**A.** > 250 µg/mL

**Q.** And the MIC [1]?
**A.** > 250 µg/mL

**Q.** And the MIC (Cryptococcus neoformans)?
**A.** > 250 µg/mL

**Q.** What about the MIC (Trichophyton rubrum) of the same compound?
**A.** > 250 µg/mL

**Q.** What about the MIC (Candida albicans) of the same compound?
**A.** > 250 µg/mL

**Q.** And the MIC (Saccharomyces cerevisiae)?
**A.** > 250 µg/mL

**Q.** And the MIC (Aspergillus flavus)?
**A.** > 250 µg/mL

**Q.** With Cc1cc(-c2ccccc2)nc2ccccc12 as the compound, how does the MIC (Nannizzia gypsea) read?
**A.** 12.5 µg/mL (≈ 57 µM)

**Q.** And the MIC (Aspergillus fumigatus)?
**A.** > 250 µg/mL

**Q.** And the MIC (Aspergillus niger)?
**A.** > 250 µg/mL

**Q.** What about the MIC [1] of the same compound?
**A.** 12.5 µg/mL (≈ 57 µM)

**Q.** What about the MIC (Cryptococcus neoformans) of the same compound?
**A.** 250 µg/mL (≈ 1140 µM)

**Q.** And the MIC (Trichophyton rubrum)?
**A.** 25 µg/mL (≈ 114 µM)

**Q.** What about the MIC (Candida albicans) of the same compound?
**A.** > 250 µg/mL

**Q.** And the MIC (Saccharomyces cerevisiae)?
**A.** > 250 µg/mL

**Q.** What about the MIC (Aspergillus flavus) of the same compound?
**A.** > 250 µg/mL

**Q.** Which results are given for Cc1cc(-c2cccnc2)nc2ccc(Br)cc12?
**A.** MIC (Nannizzia gypsea): 12.5 µg/mL (≈ 41.8 µM); MIC (Aspergillus fumigatus): > 250 µg/mL; MIC (Aspergillus niger): > 250 µg/mL; MIC [1]: 12.5 µg/mL (≈ 41.8 µM); MIC (Cryptococcus neoformans): 250 µg/mL (≈ 836 µM); MIC (Trichophyton rubrum): 12.5 µg/mL (≈ 41.8 µM); MIC (Candida albicans): > 250 µg/mL; MIC (Saccharomyces cerevisiae): > 250 µg/mL; MIC (Aspergillus flavus): > 250 µg/mL

**Q.** For Cc1ccc2nc(-c3ccccc3)ccc2c1, which MIC (Nannizzia gypsea) is on record?
**A.** 250 µg/mL (≈ 1140 µM)

**Q.** What about the MIC (Aspergillus fumigatus) of the same compound?
**A.** > 250 µg/mL

**Q.** What about the MIC (Aspergillus niger) of the same compound?
**A.** > 250 µg/mL

**Q.** What about the MIC [1] of the same compound?
**A.** 250 µg/mL (≈ 1140 µM)

**Q.** And the MIC (Cryptococcus neoformans)?
**A.** 250 µg/mL (≈ 1140 µM)

**Q.** And the MIC (Trichophyton rubrum)?
**A.** 250 µg/mL (≈ 1140 µM)

**Q.** What about the MIC (Candida albicans) of the same compound?
**A.** > 250 µg/mL

**Q.** And the MIC (Saccharomyces cerevisiae)?
**A.** > 250 µg/mL

**Q.** And the MIC (Aspergillus flavus)?
**A.** > 250 µg/mL

**Q.** What does the source list for CCc1ccc2nc(-c3ccccc3)ccc2c1?
**A.** MIC (Nannizzia gypsea): 250 µg/mL (≈ 1070 µM); MIC (Aspergillus fumigatus): > 250 µg/mL; MIC (Aspergillus niger): > 250 µg/mL; MIC [1]: 250 µg/mL (≈ 1070 µM); MIC (Cryptococcus neoformans): > 250 µg/mL; MIC (Trichophyton rubrum): 250 µg/mL (≈ 1070 µM); MIC (Candida albicans): > 250 µg/mL; MIC (Saccharomyces cerevisiae): > 250 µg/mL; MIC (Aspergillus flavus): > 250 µg/mL
